Data set [1] deals with T1, Nuclear factor NF-kappa-B complex (Homo sapiens) (UniProt Q00653+P19838+Q04206). Briefly: Inhibition of TNFalpha-induced NF-kB transactivation in human K562 cells after 8 hrs by luciferase reporter gene assay. For orientation: A reporter such as luciferase makes a cellular process visible.
Data set [2] relates to U-937. Briefly: Induction of apoptosis in human U937 cells assessed as induction of caspase 3/7 activity at 40 uM after 8 to 48 hrs by luminescent assay relative to untreated control in presence of 50 uM z-VAD. The data set is classed as functional, cell-based. Put shortly: (§1)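 Caspase-Glo 3/7 readout at 3 × 10⁵ cells/mL. Cells were pretreated 1 h with the pan-caspase inhibitor Z-VAD(OMe)-FMK, then exposed to compounds at 40 µM for 8, 24 and 48 h. Culture was mixed 1:1 with reagent for 1 h at room temperature; luminescence is expressed as fold change over untreated cells.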

The subject of data set [3] is U-937. As to the kind of experiment: Induction of apoptosis in human U937 cells assessed as induction of caspase 3/7 activity at 40 uM after 48 hrs by luminescent assay relative to untreated control. Format: functional. Put shortly: (§2)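 Cells at 3 × 10⁵/mL were treated with test compounds at 40 µM for 8, 24 or 48 h. Culture was then mixed 1:1 with Caspase-Glo 3/7 reagent and incubated 1 h at room temperature; the reagent lyses cells, caspase cleaves the substrate and luciferase gives luminescence. Results are fold change versus untreated cells.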

Data set [4] concerns K562. Briefly: Cytotoxicity against human K562 cells after 24 to 72 hrs by CellTiter-Glo luminescent cell viability assay. Format: functional, cell-based. Put shortly: (§3)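 K562 cells were grown in RPMI with 10% FCS and 1% antibiotic-antimycotic at 37 °C, 5% CO2. Cells were exposed to a range of concentrations for 24 and 72 h and metabolic activity was read. Data were normalized to untreated control as % viable cells, mean ± SD of three determinations, with IC50 derived from dose-response curves.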

The test system of data set [5] is U-937. As to the kind of experiment: Induction of apoptosis in human U937 cells assessed as induction of caspase 3/7 activity at 40 uM after 24 hrs by luminescent assay relative to untreated control. Format: functional. Put shortly: as §2
The target in data set [6] is T1, Nuclear factor NF-kappa-B complex (Homo sapiens). As to the kind of experiment: Inhibition of TNFalpha-induced NF-kB transactivation in human K562 cells at 40 uM after 8 hrs by luciferase reporter gene assay.
Data set [7] concerns K562. Briefly: Induction of apoptosis in human K562 cells assessed as induction of caspase 3/7 activity at 40 uM after 24 hrs by luminescent assay relative to untreated control. Format: functional. Summed up: as §2
The next data set deals with PBMC. Briefly: Cytotoxicity against human PBMCs after 24 to 72 hrs by CellTiter-Glo luminescent cell viability assay. The data set is classed as cell-based. The conditions noted are these: for Activity: human, pbmc. Put shortly:
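PBMCs from healthy donors were isolated by Ficoll centrifugation (400 g, 20 min) of blood diluted 1:1 in RPMI, then washed 2–3 times. Cells rested 24 h at 37 °C, 5% CO2 before dosing. They were then treated as for K562: 40 µM screen and dose-response at 24 and 72 h, % viable versus control, mean ± SD of three determinations.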

Data set [8] relates to Jurkat. Briefly: Induction of apoptosis in human Jurkat cells assessed as induction of caspase 3/7 activity at 40 uM after 8 to 48 hrs by luminescent assay relative to untreated control in presence of 50 uM z-VAD. Format: functional, cell-based. Put shortly:
as §1

Data set [9] concerns K562. As to the kind of experiment: Induction of apoptosis in human K562 cells at 40 uM after 72 hrs using Hoechst 33342 by fluorescence microscopy. Format: functional, cell-based. Put shortly: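 K562 cells were treated 72 h at 40 µM, then stained with Hoechst 33342 for 15 min at 37 °C. Nuclear morphology, scored as condensed nuclei, was examined by fluorescence microscopy. Etoposide served as positive control.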

Data set [10] deals with K562. As to the kind of experiment: Induction of apoptosis in human K562 cells assessed as induction of caspase 3/7 activity at 40 uM after 8 hrs by luminescent assay relative to untreated control. Format: functional. Summed up: as §2
Data set [11] has as its system U-937. As to the kind of experiment: Induction of apoptosis in human U937 cells assessed as induction of caspase 3/7 activity at 40 uM after 8 hrs by luminescent assay relative to untreated control. Format: functional. Put shortly:
as §2

The test system of data set [12] is Jurkat. Briefly: Induction of apoptosis in human Jurkat cells assessed as induction of caspase 3/7 activity at 40 uM after 8 hrs by luminescent assay relative to untreated control. Format: functional. Put shortly:
as §2

Data set [13] deals with T1, Nuclear factor NF-kappa-B complex (Homo sapiens). Briefly: Inhibition of TNFalpha-induced NF-kB pathway in human K562 cells assessed as inhibition of IL-8 release preincubated for 2 hrs before TNFalpha addition measured after 24 hrs by sandwich ELISA. Format: cell-based. Summed up:
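K562 cells were pretreated 2 h with compound, then activated with TNFα 20 ng/mL for 22 h (24 h total). Supernatant IL-8 was quantified by sandwich ELISA: pre-coated anti-IL-8 wells for 2 h at room temperature, peroxidase-conjugated polyclonal anti-IL-8 for 60 min, then H2O2/TMB colorimetric development. Mean ± SD of three determinations.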

The subject of data set [14] is Jurkat. Briefly: Induction of apoptosis in human Jurkat cells assessed as induction of caspase 3/7 activity at 40 uM after 24 hrs by luminescent assay relative to untreated control. The data set is classed as functional. Put shortly: as §2
Data set [15] relates to K562. Briefly: Induction of apoptosis in human K562 cells assessed as induction of caspase 3/7 activity at 40 uM after 8 to 48 hrs by luminescent assay relative to untreated control in presence of 50 uM z-VAD. Format: functional, cell-based. Put shortly: as §1
The subject of data set [16] is K562. Briefly: Induction of apoptosis in human K562 cells assessed as induction of caspase 3/7 activity at 40 uM after 48 hrs by luminescent assay relative to untreated control. Format: functional. Summed up:
as §2

For data set [17], the system named is K562. Briefly: Cytotoxicity against human K562 cells at 40 uM assessed as reduction in cell viability after 72 hrs by CellTiter-Glo luminescent assay relative to control. Format: functional. Summed up: (§4)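 K562 cells in RPMI/10% FCS at 37 °C, 5% CO2 were exposed to a single 40 µM concentration for 24 or 72 h. Metabolic activity was normalized to untreated control as % viable cells, mean ± SD of three determinations. Etoposide served as positive control.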

The test system of data set [18] is K562. Briefly: Cytotoxicity against human K562 cells assessed as reduction in cell viability at 8.2 uM after 24 hrs by CellTiter-Glo luminescent assay. The data set is classed as functional, cell-based. (In ATP-based viability assays light output follows the ATP content of the culture.)
Data set [19] concerns Jurkat. As to the kind of experiment: Induction of apoptosis in human Jurkat cells assessed as induction of caspase 3/7 activity at 40 uM after 48 hrs by luminescent assay relative to untreated control. The data set is classed as functional. Put shortly: as §2
The test system of data set [20] is K562. Briefly: Cytotoxicity against human K562 cells after 72 hrs by CellTiter-Glo luminescent cell viability assay. The data set is classed as functional, cell-based. The following applies: K562, 72 h. Summed up:
as §3

Data set [21] concerns K562. Briefly: Cytotoxicity against human K562 cells assessed as reduction in cell viability at 40 uM after 24 hrs by CellTiter-Glo luminescent assay. The data set is classed as functional. Summed up: as §4
In data set [22] the target is T1, Nuclear factor NF-kappa-B complex (Homo sapiens). Briefly: Inhibition of TNFalpha-induced NF-kB pathway in human K562 cells after 8 hrs by luciferase reporter gene assay. Format: cell-based. Summed up:
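K562 cells were electroporated with an NF-κB-RE firefly luciferase reporter (5 µg) plus phRG-TK Renilla plasmid, then recovered 24 h in RPMI/10% FCS. Cells were resuspended at 1 × 10⁶/mL in RPMI/0.1% FCS, pretreated 2 h, then stimulated with TNFα 20 ng/mL for 6 h (8 h total). Dual-Glo firefly/Renilla ratio read at 22 °C; three independent experiments.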

The results in this text go back to ChEMBL document CHEMBL3351397, “Synthesis and bioactivity of novel amino-pyrazolopyridines” (Eur J Med Chem, 2014).

Calls of active or inactive are those of the source. No cut-off for these calls is given here.

T1 sequence (P19838 whole entry, looked up): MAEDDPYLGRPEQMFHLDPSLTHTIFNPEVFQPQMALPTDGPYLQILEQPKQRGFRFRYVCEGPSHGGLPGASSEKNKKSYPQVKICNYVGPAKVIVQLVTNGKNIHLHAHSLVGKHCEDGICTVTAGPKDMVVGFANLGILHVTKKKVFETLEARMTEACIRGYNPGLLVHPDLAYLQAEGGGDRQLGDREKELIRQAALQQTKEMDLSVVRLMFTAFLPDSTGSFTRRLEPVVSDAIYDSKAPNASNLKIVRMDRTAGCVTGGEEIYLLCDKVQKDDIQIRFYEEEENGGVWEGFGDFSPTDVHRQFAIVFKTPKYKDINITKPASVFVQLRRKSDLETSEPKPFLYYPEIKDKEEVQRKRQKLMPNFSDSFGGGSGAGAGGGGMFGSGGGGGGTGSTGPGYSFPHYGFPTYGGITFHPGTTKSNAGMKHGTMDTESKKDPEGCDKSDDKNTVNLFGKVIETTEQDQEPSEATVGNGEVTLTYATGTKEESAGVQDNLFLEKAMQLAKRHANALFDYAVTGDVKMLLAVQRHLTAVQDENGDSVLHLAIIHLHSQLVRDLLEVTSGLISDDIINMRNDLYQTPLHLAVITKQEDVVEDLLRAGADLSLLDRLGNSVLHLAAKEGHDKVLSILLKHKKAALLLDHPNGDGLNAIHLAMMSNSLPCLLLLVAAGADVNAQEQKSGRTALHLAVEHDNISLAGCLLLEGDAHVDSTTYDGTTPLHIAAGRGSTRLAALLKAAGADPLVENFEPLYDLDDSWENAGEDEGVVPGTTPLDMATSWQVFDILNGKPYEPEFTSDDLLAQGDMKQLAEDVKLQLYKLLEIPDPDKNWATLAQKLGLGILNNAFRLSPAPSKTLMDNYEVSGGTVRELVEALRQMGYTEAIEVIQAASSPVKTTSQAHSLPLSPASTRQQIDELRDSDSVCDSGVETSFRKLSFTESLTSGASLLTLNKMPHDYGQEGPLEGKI
T1 sequence (Q00653 whole entry, looked up): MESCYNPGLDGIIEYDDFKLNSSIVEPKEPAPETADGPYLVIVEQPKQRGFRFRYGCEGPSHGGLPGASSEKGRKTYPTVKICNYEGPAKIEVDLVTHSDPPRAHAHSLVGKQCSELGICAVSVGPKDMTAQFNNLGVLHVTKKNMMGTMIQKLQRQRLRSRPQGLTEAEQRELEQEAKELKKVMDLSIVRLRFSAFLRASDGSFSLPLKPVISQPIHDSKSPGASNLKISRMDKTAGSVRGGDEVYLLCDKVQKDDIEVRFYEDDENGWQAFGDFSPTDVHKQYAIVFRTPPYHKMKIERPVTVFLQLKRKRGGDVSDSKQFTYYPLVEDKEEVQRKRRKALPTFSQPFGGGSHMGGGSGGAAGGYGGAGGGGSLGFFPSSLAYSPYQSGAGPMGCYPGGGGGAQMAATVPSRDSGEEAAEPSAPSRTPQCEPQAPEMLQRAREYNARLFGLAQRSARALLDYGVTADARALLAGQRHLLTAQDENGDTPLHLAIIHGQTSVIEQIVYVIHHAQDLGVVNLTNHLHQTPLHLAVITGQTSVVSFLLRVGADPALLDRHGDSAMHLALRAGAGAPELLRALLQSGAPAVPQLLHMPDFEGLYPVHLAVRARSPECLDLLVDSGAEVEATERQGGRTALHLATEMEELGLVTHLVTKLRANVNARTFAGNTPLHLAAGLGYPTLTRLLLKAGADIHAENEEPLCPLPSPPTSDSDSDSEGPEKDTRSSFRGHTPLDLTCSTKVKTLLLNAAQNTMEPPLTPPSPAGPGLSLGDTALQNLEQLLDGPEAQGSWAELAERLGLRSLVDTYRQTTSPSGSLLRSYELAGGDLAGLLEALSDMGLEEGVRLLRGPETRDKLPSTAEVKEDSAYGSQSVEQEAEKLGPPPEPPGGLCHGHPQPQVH
T1 sequence (Q04206 whole entry, looked up): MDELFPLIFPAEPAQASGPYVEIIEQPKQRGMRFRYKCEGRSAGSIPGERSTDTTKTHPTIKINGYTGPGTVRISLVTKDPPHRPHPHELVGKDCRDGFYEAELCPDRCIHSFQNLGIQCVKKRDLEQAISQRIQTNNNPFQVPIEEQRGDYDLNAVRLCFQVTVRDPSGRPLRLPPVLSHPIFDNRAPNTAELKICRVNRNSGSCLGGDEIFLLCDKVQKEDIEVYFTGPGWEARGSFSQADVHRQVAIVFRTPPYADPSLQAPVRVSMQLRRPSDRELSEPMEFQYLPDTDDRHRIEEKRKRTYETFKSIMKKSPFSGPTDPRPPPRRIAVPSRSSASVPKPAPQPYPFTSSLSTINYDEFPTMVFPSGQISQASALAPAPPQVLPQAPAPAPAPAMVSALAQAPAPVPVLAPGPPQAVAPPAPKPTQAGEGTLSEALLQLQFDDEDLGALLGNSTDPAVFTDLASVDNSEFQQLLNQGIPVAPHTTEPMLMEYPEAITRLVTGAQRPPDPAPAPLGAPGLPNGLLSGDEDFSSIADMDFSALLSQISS

For the compound `CC1Cc2cnc3[nH]nc(N)c3c2-c2ccccc21` (stereo not given), the inhibition entry in data set [1] and in data set [13] was “Dose-dependent effect” in each case. In addition, the result with U-937 [2], with Jurkat [8], in the data set on K562 [15] and in the data set with K562 [18] was inactive. Further, the Activity with U-937 [3] is 1.48%; with K562 [4], “Dose-dependent effect”; in the data set on U-937 [5], 6.27%; in the data set with K562 [7], 2.04; in the data set with Jurkat [12], 8.89%; in the data set on Jurkat [14] it was 5.38%. Also, the figures for the Activity in the data set on K562 [16] and in the data set on K562 [17] were 1.55% and above 50%, respectively. Further, the IC50 (usually the concentration at which inhibition is half-maximal) in the data set with K562 [4] was determined as 36.5 µM; in the data set with PBMC (Homo sapiens, PBMC), 36.6 µM. Besides, the inhibition entry in [6] was “Active”. Further, the outcome in the data set on K562 [9] was Active. The Fold change stood at 1.44 in the data set on K562 [10], 16.5 in the data set on U-937 [11] and 2.11 with Jurkat [19].
On to `Cc1cnc2[nH]nc(N)c2c1-c1ccccc1`, for which the inhibition entry in [1] is “Dose-dependent effect”. For the same compound, the result with U-937 [2], in the data set with Jurkat [8] and with K562 [15] was inactive. Moreover, the Activity in the data set on U-937 [3] is 4.35%; in the data set on U-937 [5] it was 5.87%; in the data set with K562 [7], 3.62; in the data set with PBMC, “Non-toxic”; in the data set on Jurkat [12], 1.27%; in the data set on Jurkat [14] it was 1.31%. The Activity in the data set on K562 [16] was 2.9%; in the data set on K562 [21] it was below 50%; in the data set on K562 [17] it was above 50%. Moreover, the IC50 with K562 [4] and with K562 [20] was 35 µM in each case. Moreover, the inhibition result in data set [6] and in [22] was “Active” throughout. In addition, the result in the data set with K562 [9] was Active. Besides, the Fold change with K562 [10] was 1.26; in the data set on U-937 [11] it was 1.73; in the data set with Jurkat [19], 1.44.
Regarding `Nc1n[nH]c2ncc3c(c12)-c1ccccc1CC3`, in [1], the inhibition result was “Dose-dependent effect”. In addition, the outcome in the data set on U-937 [2], with Jurkat [8] and in the data set on K562 [15] was inactive. In addition, the Activity was 1.74% in the data set on U-937 [3]; 5.84% in the data set on U-937 [5]; 2.5 with K562 [7]; “Non-toxic” in the data set with PBMC; 2.86% in the data set with Jurkat [12]; 2.73% in the data set on Jurkat [14]. In addition, the Activity in the data set with K562 [16] is on record as 2.23%; in the data set with K562 [17] it was above 50%. Besides, the midpoint of inhibition in the data set with K562 [4], the IC50, lay at 27.6 µM. Moreover, the inhibition entry in [6] was “Active”. The outcome with K562 [9] was Active. The Fold change came out at 1.37 in the data set on K562 [10], 11.7 in the data set with U-937 [11] and 2.05 in the data set on Jurkat [19].
